Published values collected from several papers.
Lines come from different studies, so protocols differ.
Cell line: SN12C
Observed: cell growth or viability

Structure (SMILES)	method	tested at	time	quantity	result
COc1cc(-c2ccc(-c3ccc(C(=N)N)nc3)s2)cc(OC)c1OC				GI50	2050 nM
CC[C@@]1(O)C(=O)OCc2c1cc1n(c2=O)Cc2cc3ccccc3nc2-1	SRB			GI50	20 nM
COc1cccc(Oc2ccccc2NC(=O)CNC(=O)c2cccc3ccccc23)c1	SRB		48 h	GI50	1450 nM
Cc1cc(C)n(C(=S)[S][Au][PH](CCCCCC[PH]([Au][S]C(=S)n2nc(C)cc2C)(c2ccccc2)c2ccccc2)(c2ccccc2)c2ccccc2)n1				GI50	479 nM
COc1ccc(C(=O)/C=C/c2ccc(Cl)c(Cl)c2)cc1S(N)(=O)=O	SRB		48 h	GI50	1400 nM
S=C([S][Au-][P+](CCCCCC[P+]([Au-][S]C(=S)n1cccn1)(c1ccccc1)c1ccccc1)(c1ccccc1)c1ccccc1)n1cccn1				GI50	1950 nM
COc1ccc(C(=O)/C=C/c2cccc(Br)c2)cc1S(N)(=O)=O	SRB	10 µM		inhibition	179%
COc1ccc(-c2ccc(-c3ccc(C(=N)N)nc3)s2)cc1Cl				GI50	1790 nM
